Source: PubChem
RAD54 inh: blocks human RAD54 Holliday junction branch migration | FAM/BHQ fluorescence | inhibition, % at 10.4 µM | 360,000 compounds, 0.14% hits | AID 602329;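 active means mean normalized replicate activity at least 40 and at least half of replicates scoring 40 or more; inconclusive means only one of the two criteria met; inactive means mean below 40 and under half of replicates reaching 40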;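 further: 0% = median of neutral control wells and 100% = median of positive control wells; inhibitors cause a drop in the FAM fluorescence signal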
Target sequence (Q92698 whole entry, looked up): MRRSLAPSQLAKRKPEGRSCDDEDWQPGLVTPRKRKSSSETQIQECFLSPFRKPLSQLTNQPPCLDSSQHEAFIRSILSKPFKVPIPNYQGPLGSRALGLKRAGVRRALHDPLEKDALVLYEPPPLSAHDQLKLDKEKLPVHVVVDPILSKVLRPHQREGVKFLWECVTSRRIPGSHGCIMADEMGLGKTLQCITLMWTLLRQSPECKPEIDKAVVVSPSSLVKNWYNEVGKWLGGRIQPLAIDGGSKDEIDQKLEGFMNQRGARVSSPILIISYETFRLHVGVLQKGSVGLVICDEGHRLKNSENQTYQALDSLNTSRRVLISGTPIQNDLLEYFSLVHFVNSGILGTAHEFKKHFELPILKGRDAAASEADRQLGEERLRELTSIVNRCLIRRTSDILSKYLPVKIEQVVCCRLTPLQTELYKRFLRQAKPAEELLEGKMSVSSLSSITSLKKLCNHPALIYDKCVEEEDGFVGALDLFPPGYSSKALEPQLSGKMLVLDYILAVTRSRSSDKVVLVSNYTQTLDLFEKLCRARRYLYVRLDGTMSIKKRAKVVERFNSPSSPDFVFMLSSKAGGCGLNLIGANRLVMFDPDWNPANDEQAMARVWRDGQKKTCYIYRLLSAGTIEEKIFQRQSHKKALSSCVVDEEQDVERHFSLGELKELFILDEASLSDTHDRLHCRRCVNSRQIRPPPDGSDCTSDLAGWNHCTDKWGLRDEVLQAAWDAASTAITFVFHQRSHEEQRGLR
VIM-2 inh: blocks Pseudomonas aeruginosa VIM-2 metallo-beta-lactamase; purified VIM-2, nitrocefin hydrolysis, epi-absorbance fluorescence; inhibition, % at 5.6 µM; 290,000 compounds, 0.89% hits;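 active means inhibition above the mean of all tested compounds plus 3 SD, cutoff set per screening run, cut at about 7.5% in these data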;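 further: red hydrolysis product quenches plate fluorescence so inhibitors raise well fluorescence; 0% = enzyme with DMSO and 100% = DMSO without enzyme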
FID counter: counter-screen for HCV NS3 helicase inhibitors: DNA intercalator displacement; DNA fluorescent intercalator displacement, fluorescence; AID 1845; inhibition, % at 7.9 µM; 290,000 compounds, 0.17% hits; in the data active means inhibition above about 37%;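 further: 0% = vehicle and 100% = reference compound; higher means more ethidium bromide displaced from hairpin DNA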
PvdQ inh: P. aeruginosa PvdQ acylase inhibition | AID 488965 | purified PvdQ acylase, fluorescence plate reader | inhibition, % at 10 µM | 340,000 compounds, 0.063% hits; in the data active means inhibition above about 30%, passing the limit was not always enough; inconclusive means no clear call, values can overlap the other calls;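 further: 0% = vehicle neutral wells and 100% = reference inhibitor wells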
IMP-1 inhibitor: blocks Pseudomonas aeruginosa IMP-1 metallo-beta-lactamase. purified IMP-1, nitrocefin hydrolysis, epi-absorbance fluorescence. 290,000 compounds, 0.45% hits. inhibition, % at 5.6 µM;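 active means inhibition above the mean plus 3 SD of all compounds in the same screening run, cut at about 4.5% in these data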;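 further: 0% = IMP-1 with DMSO and 100% = DMSO wells lacking enzyme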
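System: purified IMP-1 / Input: IMP-1 dispensed at 0.2 nM / Medium: 50 mM HEPES pH 7.1, 50 µM ZnSO4, 0.05% Brij 35 / Timing: 15 min enzyme–compound preincubation, then 25 min nitrocefin reaction, 25 °C / Technique: plate fluorescence quenching by hydrolysis product, ex 480/em 530 nm / Repeats: singlicate testing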
Rad54 DNA ctr: binds DNA, flagging false Rad54 inhibitor hits. shares compounds with RAD54 inh. Acridine orange-DNA displacement, fluorescence polarization, 20 min. AC50, µM (top dose mostly 35 µM), without a hit: at the highest dose activity change, negative = DNA binding. 460 compounds, 8% hits. AID 651673;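 active means signal drop giving an AC50 within twice the top valid tested concentration of each sample, actives reach about 35 µM in these data; inactive means activity opposite to expected, plus the rest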;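 further: polarization loss reports compound binding to salmon sperm DNA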
* hit, by the source's call; ? = inconclusive; · = not tested or not shown. This is a sample that favours compounds with a hit; in the whole collection about 1% have one here.

SMILES	RAD54 inh	VIM-2 inh	FID counter	PvdQ inh	IMP-1 inhibitor	Rad54 DNA ctr
Cc1c(OC(C)C(=O)NCC2CCC(C(=O)O)CC2)ccc2c3c(c(=O)oc12)CCCC3 (stereo not given)	3	-2	-65	-16	-4	·
CCOC(=O)c1cnc2ccc(Br)cc2c1NCCCN1CCOCC1	12	3	25	-15	-4	·
C[C@@H]1CN([C@@H](C)CO)C(=O)c2cc(-c3ccccc3F)cnc2O[C@H]1CN(C)Cc1cccc(C(=O)O)c1	-4	·	·	·	·	·
CC(C)NC(=O)N1C[C@H]2[C@@H](c3ccccc31)[C@H](CO)N2C(=O)Nc1cccc(F)c1	5	·	·	·	·	·
COc1ccc2c(=O)c3ccccc3oc2c1	-1	4	-5	-6	-5	·
Oc1cccc(Nc2c3ccccc3nc3ccccc23)c1	57*	11*	42*	-7	-4	30µM*
CCOc1ccc(CCNc2cc(C)nc3ncnn23)cc1OCC	3	0	-11	-11	-2	·
CCOC(=O)Nc1c2ccccc2nc2ccccc12	57*	-1	10	-22	-1	-13%
Cc1cc(C)c2nc(N(CCN(C)C)C(=O)c3ccc4ccccc4c3)sc2c1	-11	-3	23	1	-3	·
c1ccc2c(NCCc3c[nH]c4ccccc34)c3ccccc3nc2c1	93*	8.1*	21	17	-3	36µM*
CCc1ccc(Nc2cc(C)nc3nc(C)nn23)cc1	0	7	-21	5	-5	·
C[C@H](CO)N1C[C@H](C)[C@@H](CN(C)Cc2ccc(Cl)c(Cl)c2)OCCCC[C@H](C)Oc2ccc(NS(=O)(=O)c3cn(C)cn3)cc2C1=O	-4	·	·	·	·	·
Nc1c(C(=O)NCCN2CCOCC2)c2nc3ccccc3nc2n1-c1ccc2c(c1)OCO2	?	5	10	-17	-1	11%
O=C(Nc1cccc(Cl)c1)c1ccc(NCCCN2CCOCC2)c([N+](=O)[O-])c1	·	0	9	-4	-3	·
COC(=O)c1c(NC(=O)c2ccc(S(=O)(=O)N3CC(C)OC(C)C3)cc2)sc2c1CCN(C)C2 (stereo not given)	50*	·	·	·	·	16%
CN(C)CCNC(=O)c1c(NC(=O)c2ccccc2)sc2c1CCCC2	58*	2	17	-14	-2	-7%
Cc1nc(NC(=O)c2ccc(Cl)cc2)nc2cc3c(cc12)OCO3	5	0	-3	3	0	·
Cc1noc(C)c1NC(=O)Nc1ccc2c(c1)C(=O)N([C@@H](C)CO)C[C@@H](C)[C@@H](CN(C)C(=O)NC1CCCCC1)OCCCC[C@@H](C)O2	0	·	·	·	·	·
NC1CCN(c2c(F)cc3c(=O)c(C(=O)O)cn(C4CC4)c3c2Cl)C1 (stereo not given)	?	0	-1	-4	-3	8%
COc1cc2sc3cc(NCC[C@@H]4CCCN4C)ccc3c(=O)c2cc1OC	76*	·	·	11	·	-22%
Clc1ccc2[nH]c3c(NCCCN4CCOCC4)ncnc3c2c1	?	9.9*	38*	4	2	-1%
CCC(=O)N(Cc1cc2cc(OC)ccc2[nH]c1=O)c1cc(C)ccc1C	?	0	-7	-7	-1	9%
CCn1c(=S)sc2c(=O)n(CC(=O)Nc3ccccc3)c(C)nc21	4	0	-7	-3	-4	·
C/C=C/c1ccc2c(c1)O[C@@H](CN(C)C)[C@@H](C)CN([C@@H](C)CO)S2(=O)=O	6	·	·	·	·	·
Cn1c(NCCN2CCCC2)nc2cc(-c3ccsc3)sc2c1=O	58*	·	·	·	·	-3%
SMILES	RAD54 inh	VIM-2 inh	FID counter	PvdQ inh	IMP-1 inhibitor	Rad54 DNA ctr
O=C1c2cccc3cc([N+](=O)[O-])cc(c23)C(=O)N1CCN1CCCC1	98*	4	72*	-14	-2	34µM*
COc1ccc(S(=O)(=O)Nc2ccc3c(c2)C(=O)N([C@H](C)CO)C[C@@H](C)[C@H](CN(C)C)O3)cc1	-1	·	·	·	·	·
CN(C)CCCn1c(SCC(=O)Nc2nc(-c3cccc(Br)c3)cs2)nc2ccccc2c1=O	?	-3	8	-14	-3	-19%
CO[C@@H]1CN(C)C(=O)c2cc(NC(=O)c3ccccc3F)ccc2OC[C@H](C)N(C(=O)c2ccccc2F)C[C@@H]1C	-4	·	·	·	·	·
CCN1CCN(c2ccc(Nc3ccnc4ccccc34)cc2)CC1	78*	·	·	6	·	-12%
CCN(CC)CC(=O)Nc1cccc2c1C(=O)c1ccccc1C2=O	70*	4	17	-6	-2	2%
